Laboratory results published in ChEMBL document CHEMBL4130511, “Phenylpropenoids from Bupleurum fruticosum as Anti-Human Rhinovirus Species A Selective Capsid Binders” (J Nat Prod, 2017).
Activity calls are given as the source filed them. The rule behind the calls is not given here.

Experiments:
[1] = system: rhinovirus A39; assay: Antiviral activity against Human rhinovirus serotype 39 infected in human HeLa cells assessed as reduction in virus-induced cytopathic effect after 24 to 36 hrs by MTT assay; assay type: functional, organism-based; conditions: Rhinovirus A
In short: (§1)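 HeLa (Ohio) monolayers in DMEM with 1% nonessential amino acids and 10% fetal calf serum, infected at MOI 1, then given serial compound dilutions. Incubation 24−36 h at 33 °C, 3% CO2, until control CPE was almost total. Multicycle CPE reduction read by MTT. EC50 (50% CPE inhibition) taken from dose−response curves by linear regression. Pleconaril served as reference.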

[2] = system: rhinovirus B14; assay: Antiviral activity against Human rhinovirus serotype 14 infected in human HeLa cells assessed as reduction in virus-induced cytopathic effect after 24 to 36 hrs by MTT assay; assay type: functional, organism-based; conditions: Rhinovirus B; in short: as §1
[3] = Cytotoxicity against human HeLa cells assessed as decrease in cell viability after 72 hrs by MTT assay; assay type: cell-based
In short: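 HeLa monolayers exposed to a range of compound concentrations at 37 °C, 5% CO2. Morphology (rounding, shrinking, detachment) checked by light microscopy at 24, 48 and 72 h. Viability measured by MTT colorimetry. CC50 is the concentration that lowered control absorbance by 50%.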

[4] = Selectivity index, ratio of CC50 for human HeLa cells to EC50 for Human rhinovirus serotype 39 infected in human HeLa cells; assay type: toxicity, cell-based; conditions: read-out: Ratio CC50/EC50
In short: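 Selectivity index computed as CC50 (MTT, uninfected HeLa) divided by EC50 (MTT, HRV39 CPE reduction in HeLa at MOI 1, 24−36 h at 33 °C).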

[5] = molecular target: T1, VP1 capsid protein (Human rhinovirus sp.) (UniProt Q7T664); assay: Inhibition of Human rhinovirus serotype 39 capsid infected in human HeLa cells assessed as reduction in virus-induced cytopathic effect at 5 ug/ml treated 1 hr post viral infection measured after 24 to 36 hrs relative to control; assay type: cell-based; conditions: rhinovirus A39
T1 sequence (whole entry): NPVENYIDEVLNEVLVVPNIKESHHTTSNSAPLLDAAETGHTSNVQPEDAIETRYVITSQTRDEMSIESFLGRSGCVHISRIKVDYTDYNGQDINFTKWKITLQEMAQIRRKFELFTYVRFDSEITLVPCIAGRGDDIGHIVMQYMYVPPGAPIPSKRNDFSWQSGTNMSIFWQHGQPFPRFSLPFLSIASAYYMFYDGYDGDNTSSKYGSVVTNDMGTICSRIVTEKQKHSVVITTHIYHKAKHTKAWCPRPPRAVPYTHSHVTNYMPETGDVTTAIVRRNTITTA
In short: (§2)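 HeLa (Ohio strain) monolayers in 24-well plates (DMEM, 10% fetal calf serum) infected with ATCC HRV39 (working stock prepared as cell lysate). Compound at 5 μg/mL added before (−1 h), at (0 h) or after infection. Cells incubated in CO2 atmosphere for 24–36 h, then washed twice with HBSS. Virus yield inhibition (%) determined by virus-cell-based CPE reduction assay in HeLa cells. Pirodavir (5 μg/mL) served as positive control.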

[6] = molecular target: T1, VP1 capsid protein (Human rhinovirus sp.); assay: Inhibition of Human rhinovirus serotype 39 capsid infected in human HeLa cells assessed as reduction in virus-induced cytopathic effect at 5 ug/ml treated with virus inoculum measured after 24 to 36 hrs relative to control; assay type: cell-based; conditions: rhinovirus A39; in short: as §2
[7] = molecular target: T1, VP1 capsid protein (Human rhinovirus sp.); assay: Inhibition of Human rhinovirus serotype 39 capsid infected in human HeLa cells assessed as reduction in virus-induced cytopathic effect at 5 ug/ml treated 3 hrs post viral infection measured after 24 to 36 hrs relative to control; assay type: cell-based; conditions: rhinovirus A39; in short: as §2
[8] = molecular target: T1, VP1 capsid protein (Human rhinovirus sp.); assay: Inhibition of Human rhinovirus serotype 39 capsid infected in human HeLa cells assessed as reduction in virus-induced cytopathic effect at 5 ug/ml treated 2 hrs post viral infection measured after 24 to 36 hrs relative to control; assay type: cell-based; conditions: rhinovirus A39; in short: as §2
[9] = molecular target: T1, VP1 capsid protein (Human rhinovirus sp.); assay: Inhibition of Human rhinovirus serotype 39 capsid infected in human HeLa cells assessed as reduction in virus-induced cytopathic effect at 5 ug/ml treated 1 hr prior to viral infection measured 24 to 36 hrs post viral infection relative to control; assay type: cell-based; conditions: rhinovirus A39; in short: as §2

Compound	EC50 [1]	EC50 [2]	CC50 at 72 h [3]	selectivity ratio [4]	inhibition [5]	inhibition [6]	inhibition [7]	inhibition [8]	inhibition [9]
CC(C)[C@@H]1CCC(C=O)=C[C@H]1O	> 47.6 µM	> 47.6 µM	47.6 µM	–	–	–	–	–	–
C/C=C(/C)C(=O)OC/C=C/c1ccc(OC)cc1	30.9 µM	> 248 µM	248 µM	8	–	–	–	–	–
CC(C)CC(=O)OC/C=C/c1ccccc1	> 142 µM	> 142 µM	142 µM	–	–	–	–	–	–
C/C=C(/C)C(=O)OC/C(=C/C)C(=O)OC/C=C/c1ccc(OC)cc1	> 36.3 µM	> 36.3 µM	36.3 µM	–	–	–	–	–	–
C=C[C@H](O)C#CC#CC/C=C\CCCCCCCCO	1.8 µM	> 14.6 µM	14.6 µM	8.1	–	–	–	–	–
COc1ccc(/C=C/CO)cc1OC	> 160 µM	> 160 µM	160 µM	–	–	–	–	–	–
Cc1cc(CCCOc2c(C)cc(-c3noc(C(F)(F)F)n3)cc2C)on1 [PLECONARIL]	0.1 µM	0.3 µM	131 µM	–	–	–	–	–	–
COc1ccc(/C=C/CO)cc1	> 189 µM	> 189 µM	189 µM	–	–	–	–	–	–
C/C=C(/C)C(=O)OC/C=C/c1ccc(OC)c(OC)c1	> 453 µM	> 453 µM	453 µM	–	–	–	–	–	–
C=CC(O)C#CC#C/C=C/C(O)CCCCCCCCO (configuration not stated)	> 107 µM	> 107 µM	107 µM	–	–	–	–	–	–
C/C=C(/C)C(=O)OC/C(=C/C)C(=O)OC/C=C/c1ccc(OC)c(OC)c1	2.4 µM	> 20.3 µM	20.3 µM	8.4	78%	90%	50%	65%	100%
CCOC(=O)c1ccc(OCCC2CCN(c3ccc(C)nn3)CC2)cc1	–	–	–	–	–	Active	–	–	–
